Test results taken from ChEMBL document CHEMBL1121819, “Potential anticonvulsants. 1. 5-Benzylhydantoins” (J Med Chem, 1981).
Calls of active or inactive are those of the source.

Columns and labels:
Mus musculus [1] = experiment: Neurological deficit was measured in the mice using rotarod test when administered intraperitoneally; type: functional; conditions: ip
Summary of the method: (§1)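 Mice dosed ip, then placed on rotarod turning at 11 rpm; failure to stay on for at least 1 min scored as loss of coordination. ED50 in mg/kg.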

[2] = Acute toxicity measured in mice when administered intraperitoneally; type: organism-based; conditions: mus sp., in vivo, ip
Mus musculus [3] = experiment: Anticonvulsant activity was measured by the ability to prevent matrazol induced threshold clonic seizures in mice when administered intraperitoneally; type: functional; conditions: ip
Summary of the method: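 Mice were pretreated intraperitoneally 30 min before pentylenetetrazole (90 mg/kg ip). Compounds were given as a 0.5% methylcellulose suspension at 10 mL/kg; controls received diluent. Animals were watched for 15 min and counted protected if clonic seizures were prevented. The ED50 is the dose protecting half the animals.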

Mus musculus [4] = experiment: Anticonvulsant activity was measured by the ability to prevent maximal electroshock seizure in mice when administered intraperitoneally; type: functional; conditions: ip
Summary of the method: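 Male ICR (Blue Spruce) mice, 19–22 g, dosed ip as suspension in 0.5% methylcellulose (10 mL/kg) 30 min prior to corneal electroshock, 50 mA for 0.2 s. Mice scored protected if hind-limb extensor phase was blocked; ED50 in mg/kg.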

Mus musculus [5] = experiment: Tolerance was tested in maximal electroshock seizures test in mice when administered intraperitoneally; Yes; type: functional, organism-based
Rattus norvegicus [6] = organism: Rattus norvegicus; experiment: Peak time of anticonvulsant activity against MES was determined; 4-6; type: functional
Summary of the method: (§2)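 Separate groups of rats dosed ip at approximate ED84 and challenged by maximal electroshock (150 mA, 0.2 s, corneal electrodes) at 0.5, 1, 2, 3 or >6 h after dosing; protection = hind-limb extensor blocked. Time of peak activity/duration in h.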

[7] = Acute toxicity of was measured in rat by ip administration of the compound; type: organism-based; conditions: in vivo
Rattus norvegicus [8] = experiment: Anticonvulsant activity measured to prevent maximal electroshock seizure in rats when administered intraperitoneally; type: functional; conditions: ip
Summary of the method: (§3)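 Male Sprague–Dawley rats (160–300 g) given compound ip as suspension in 0.5% methylcellulose (10 mL/kg), 30 min before electroshock; 150 mA via corneal electrodes for 0.2 s. Protection = abolition of hind-limb tonic extensor component. ED50 in mg/kg.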

Rattus norvegicus [9] = experiment: Anticonvulsant activity was measured by the ability to prevent intraperitoneally; Inactive; type: functional, organism-based
Summary of the method: (§4)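 Pentylenetetrazole (90 mg/kg ip) given after ip pretreatment with test agent as suspension in 0.5% methylcellulose; controls received diluent. Animals observed 15 min; protection = absence of clonic seizures. ED50 in mg/kg.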

[10] = Acute toxicity of was measured in rat by po administration of the compound; type: organism-based; conditions: in vivo
Mus musculus [11] = experiment: Loss of righting reflex was measured in the mice when administered intraperitoneally; type: functional; conditions: ip
Rattus norvegicus [12] = experiment: (§5) Anticonvulsant activity was measured by the ability to prevent intraperitoneally; type: functional; summary of the method: as §4
Mus musculus [13] = experiment: Neurological deficit (Loss of coordination) was measured in the mice using rotarod test when administered intraperitoneally; type: functional; conditions: ip; summary of the method: as §1
[14] = (§6) Acute toxicity of was measured in rat by ip administration when administered intraperitoneally; type: organism-based; conditions: in vivo
Rattus norvegicus [15] = experiment: Acute toxicity of was measured in rat by po administration when administered intraperitoneally; type: organism-based; conditions: in vivo
Rattus norvegicus [16] = organism: Rattus norvegicus; experiment: Peak time of anticonvulsant activity against MES was determined; type: functional; summary of the method: as §2
[17] = as §6; type: organism-based; conditions: in vivo; remark: listed apart in the source
Rattus norvegicus [18] = experiment: Anticonvulsant activity was measured by the ability to prevent maximal electroshock seizure in rat when administered intraperitoneally; type: functional; conditions: ip; summary of the method: as §3
Rattus norvegicus [19] = experiment: Peak time of anticonvulsant activity against MES was determined ip; type: functional; summary of the method: as §2
Mus musculus [20] = experiment: as §5; type: functional; conditions: ip; summary of the method: as §4

SMILES	LD50 [2] [mg/kg]	ED50 (Rattus norvegicus [8]) [mg/kg]	ED50 (Rattus norvegicus [12]; ip) [mg/kg]	other results
O=C1NC(=O)C(c2ccccc2)(c2ccccc2)N1 [PHENYTOIN]	100	9.6		ED50 (Mus musculus [1]): 135 mg/kg; ED50 (Mus musculus [3]): 50 mg/kg; ED50 (Mus musculus [4]): 8.5 mg/kg; Tolerance (Mus musculus [5]): Active; Duration of action (Rattus norvegicus [6]): 4 h; LD50 [7]: 280 mg/kg; ED50 (Rattus norvegicus [9]): inactive; LD50 [10]: > 1000 mg/kg; ED50 (Mus musculus [11]): 82 mg/kg
O=C1NC(Cc2cccc(C(F)(F)F)c2)C(=O)N1CCO (centres undefined)		45	100	
COc1ccc(/C=C2/NC(=O)NC2=O)cc1OC	> 500	> 200	> 50	
O=C1NC(=O)/C(=C\c2cccc(C(F)(F)F)c2)N1	350	~50	> 200	
COc1ccc(CC2NC(=O)NC2=O)cc1OC (centres undefined)		> 50	> 200	
COc1ccc(OC)c(CC2NC(=O)NC2=O)c1 (centres undefined)		> 50		
COc1ccc(CC2(C)NC(=O)NC2=O)cc1OC (centres undefined)	> 500	> 50	> 200	
N#CCCN1C(=O)NC(Cc2cccc(C(F)(F)F)c2)C1=O (centres undefined)		> 50		
O=C1NC(=O)C(c2ccccc2)(c2cccc(C(F)(F)F)c2)N1 (centres undefined)	> 100	> 50	> 200	
CCCC(CCC)C(=O)O [VALPROIC ACID]			> 500	ED50 (Mus musculus [13]): 415 mg/kg; LD50 [14]: 838 mg/kg; ED50 (Mus musculus [4]): 260 mg/kg; LD50 (Rattus norvegicus [15]): 1530 mg/kg; Duration of action (Rattus norvegicus [16]): ~5 h; LD50 [17]: 1040 mg/kg; ED50 (Rattus norvegicus [18]): 94.8 mg/kg
COc1ccc(CC2(C)NC(=O)NC2=O)c(OC)c1 (centres undefined)	> 600	> 50		
CN1C(=O)NC(Cc2cccc(Br)c2)C1=O (centres undefined)	500	30	~100	
CCOC(=O)CN1C(=O)NC(Cc2cccc(C(F)(F)F)c2)C1=O (centres undefined)	500	> 50	> 100	
COc1ccc(OC)c(/C=C2/NC(=O)NC2=O)c1	> 500	> 50	> 200	
CC1(Cc2cccc(C(F)(F)F)c2)NC(=O)NC1=O (centres undefined)		> 50		
O=C1NC(=O)C(Cc2cccc(C(F)(F)F)c2)N1 (centres undefined)	350	23		ED50 (Mus musculus [13]): 65 mg/kg; ED50 (Mus musculus [4]): 70 mg/kg; Duration of action (Rattus norvegicus [19]): 4 h; LD50 [7]: 410 mg/kg; ED50 (Mus musculus [20]): 17.5 mg/kg; ED50 (Rattus norvegicus [12]): ~100 mg/kg; ED50 (Mus musculus [11]): 160 mg/kg
O=C1NC(=O)C(Cc2cccc(Cl)c2)N1 (centres undefined)		> 50	~150	
O=C1NC(=O)/C(=C\c2cccc(Br)c2)N1	> 500	> 50	> 200	
O=C1NC(Cc2cccc(C(F)(F)F)c2)C(=O)N1CCBr (centres undefined)		> 50		
O=C1NC(=O)C(Cc2cccc(Br)c2)N1 (centres undefined)		> 50	> 200	
CN1C(=O)NC(Cc2cccc(C(F)(F)F)c2)C1=O (centres undefined)	350	> 50	> 100	
O=C1NC(=O)/C(=C\c2cccc(Cl)c2)N1		~50	> 200	
COc1ccc(OC)c(CC2(C)NC(=O)NC2=O)c1 (centres undefined)	> 800	> 50		
CC1(Cc2ccc3ccccc3c2)NC(=O)NC1=O (centres undefined)		> 50		
